Here are results for four compounds from ChEMBL document CHEMBL3244198, “Hetacillin (R)- and (S)-sulfoxides. Synthesis and structure-activity relationships” (1978).

Common to all, as to type: functional
One assay deals with Streptococcus pneumoniae. Briefly: Antibacterial activity against Streptococcus pneumoniae 9585 by two-fold serial dilution technique. The procedure, abridged: (§1)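 MIC read as µg/mL from twofold serial dilutions of each compound in nutrient broth, tested against the named strain.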
Assay [1] concerns Streptococcus pyogenes. Briefly: Antibacterial activity against Streptococcus pyogenes 9604 by two-fold serial dilution technique. A digest of the protocol:
as §1

For assay [2], the system named is Staphylococcus aureus. Briefly: Antibacterial activity against penicillin-resistant Staphylococcus aureus 9606 by two-fold serial dilution technique. A digest of the protocol: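 MIC (µg/mL) was determined by twofold serial dilution in nutrient broth against penicillin-resistant S. aureus 9606.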
The next assay has as its system Proteus vulgaris. The assay is described as follows: Antibacterial activity against Proteus vulgaris 9716 by two-fold serial dilution technique. A digest of the protocol:
as §1

Assay [3] concerns Staphylococcus aureus. Briefly: Antibacterial activity against Staphylococcus aureus 9537 by two-fold serial dilution technique. The procedure, abridged: as §1
The next assay deals with Proteus mirabilis. The assay is described as follows: Antibacterial activity against Proteus mirabilis 9900 by two-fold serial dilution technique. The procedure, abridged: as §1
The next assay concerns Escherichia coli. The assay is described as follows: Antibacterial activity against Escherichia coli 15119 by two-fold serial dilution technique. A digest of the protocol: as §1
In assay [4] the test system is Streptococcus pyogenes. Briefly: Antibacterial activity against Streptococcus pyogenes A9604 infected in mouse assessed as mouse survival administered intramuscularly at 1 hr post-infection measured for 5 days. The following applies: A9604, im, read-out: PD50. A digest of the protocol:
(§2)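 Mice were challenged intraperitoneally with about 1.3 × 10^3 S. pyogenes A9604 per mouse, diluted in brain heart infusion broth to give a uniform lethal infection. Fourfold compound dilutions were given intramuscularly or orally at 1 and 3.5 h postinfection. Survivors were followed for 5 days. PD50 is the total dose (mg/kg) protecting 50% of mice, calculated by the Spearman-Kärber method.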

Assay [5] deals with Streptococcus pyogenes. Briefly: Antibacterial activity against Streptococcus pyogenes A9604 infected in po dosed mouse assessed as mouse survival administered at 3.5 hrs post-infection measured for 5 days. The following applies: read-out: PD50. A digest of the protocol: as §2

≈ marks a conversion by molar mass, not a printed value. Where only a bound is given, the exact number is not on record here.

For orientation: MIC means the smallest concentration in the dilution series that meets the test's criterion for growth inhibition. Regarding `CC1(C)N=C(c2ccccc2)C(=O)N1[C@@H]1C(=O)N2[C@@H]1[S@+]([O-])C(C)(C)[C@@H]2C(=O)O`, the MIC in the assay with Streptococcus pneumoniae is 1 µg/mL (≈ 2.48 µM); against Streptococcus pyogenes [1], 1 µg/mL (≈ 2.48 µM); against Staphylococcus aureus [2] it was > 125 µg/mL; against Proteus vulgaris, > 125 µg/mL; against Staphylococcus aureus [3], > 8 µg/mL; against Proteus mirabilis, > 125 µg/mL. Moreover, the MIC with Escherichia coli was > 125 µg/mL.

Regarding `CC1(C)N[C@H](c2ccccc2)C(=O)N1[C@@H]1C(=O)N2[C@@H]1[S@+]([O-])C(C)(C)[C@@H]2C(=O)O`, the MIC in the assay on Streptococcus pneumoniae is 0.13 µg/mL (≈ 0.321 µM); in the assay with Streptococcus pyogenes [1] it was 0.13 µg/mL (≈ 0.321 µM); against Staphylococcus aureus [2], > 125 µg/mL; in the assay on Proteus vulgaris, 1 µg/mL (≈ 2.47 µM); with Staphylococcus aureus [3], 1 µg/mL (≈ 2.47 µM); in the assay on Proteus mirabilis, 1 µg/mL (≈ 2.47 µM). In the assay on Escherichia coli, this compound came in with an MIC of 8 µg/mL (≈ 19.7 µM). The figures for the ED50 in the assay on Streptococcus pyogenes [4] and in the assay with Streptococcus pyogenes [5] were 3.1 mg/kg and 9.4 mg/kg, respectively.

Regarding `CC1(C)N[C@H](c2ccccc2)C(=O)N1[C@@H]1C(=O)N2[C@@H]1[S@@+]([O-])C(C)(C)[C@@H]2C(=O)O`, the MIC against Streptococcus pneumoniae was 0.5 µg/mL (≈ 1.23 µM); with Streptococcus pyogenes [1], 0.5 µg/mL (≈ 1.23 µM); against Staphylococcus aureus [2] it was > 125 µg/mL; in the assay on Proteus vulgaris, 4 µg/mL (≈ 9.86 µM); in the assay with Staphylococcus aureus [3], 4 µg/mL (≈ 9.86 µM); in the assay on Proteus mirabilis, 4 µg/mL (≈ 9.86 µM). The compound also had an MIC against Escherichia coli of 32 µg/mL (≈ 78.9 µM). The ED50 is 9.6 mg/kg in the assay on Streptococcus pyogenes [4] and > 25 mg/kg in the assay with Streptococcus pyogenes [5].

With `CC1(C)S[C@@H]2[C@H](N3C(=O)[C@@H](c4ccccc4)NC3(C)C)C(=O)N2[C@H]1C(=O)O` [HETACILLIN], the MIC is 0.004 µg/mL (≈ 0.0103 µM) with Streptococcus pneumoniae; 0.004 µg/mL (≈ 0.0103 µM) against Streptococcus pyogenes [1]; > 125 µg/mL with Staphylococcus aureus [2]; 0.13 µg/mL (≈ 0.334 µM) in the assay on Proteus vulgaris; 0.016 µg/mL (≈ 0.0411 µM) against Staphylococcus aureus [3]; 0.13 µg/mL (≈ 0.334 µM) against Proteus mirabilis. For the same compound, the MIC in the assay on Escherichia coli came to 1 µg/mL (≈ 2.57 µM). In addition, the ED50 in the assay on Streptococcus pyogenes [4] was determined as 0.2 mg/kg; in the assay on Streptococcus pyogenes [5], 0.3 mg/kg.
